Measured values published in ChEMBL document CHEMBL1145361, “3-Amino-1-alkyl-cyclopentane carboxamides as small molecule antagonists of the human and murine CC chemokine receptor 2” (Bioorg Med Chem Lett, 2007).

Key:
[1] = target: C-C chemokine receptor type 2 (Homo sapiens, UniProt P41597, I40L); assay: Displacement of [125I]MCP1 from human CCR2 I40L mutant expressed in CHO cells; type: cell-based
How it was run: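 Radioligand competition was run at room temperature for 45 min in 50 mM Hepes, 5 mM MgCl2, 1 mM CaCl2, pH 7.4, with 0.5% BSA and protease inhibitors. The reaction was stopped by filtration through GF/B filters presoaked in 0.10% polyethyleneimine to separate bound from free ligand.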

[2] = target: C-C chemokine receptor type 2 (Mus musculus, UniProt P51683); assay: Displacement of [125I]MCP1 from mouse CCR2 receptor expressed in CHO cells; type: cell-based
[3] = target: C-C chemokine receptor type 2 (Mus musculus) (UniProt P51683); assay: Displacement of [125I]MCP1 from mouse CCR2 receptor expressed in CHO cells at 1 uM; type: cell-based
[4] = Tmax in Sprague-Dawley rat at 3 mg/kg, po; type: ADME, organism-based; set-up: dose 3 mg/kg, route oral; conditions: in vivo
How it was run: (§1)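 Male Sprague–Dawley rats were dosed intravenously at 1.0 mg/kg and orally at 3.0 mg/kg. Clearance, volume of distribution, t1/2, Cmax, Tmax, oral bioavailability (F%) and AUC were determined, with oral AUC normalized.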

[5] = Cmax in Sprague-Dawley rat at 3 mg/kg, po; type: ADME, organism-based; set-up: dose 3 mg/kg, route oral; conditions: in vivo; how it was run: as §1
[6] = Half life in Sprague-Dawley rat at 1 mg/kg, iv; type: ADME, organism-based; set-up: dose 1 mg/kg, route intravenous; conditions: in vivo; how it was run: as §1
[7] = Bioavailability in Sprague-Dawley rat at 3 mg/kg, po; type: ADME, organism-based; conditions: in vivo; how it was run: as §1
[8] = Clearance in Sprague-Dawley rat at 1 mg/kg, iv; type: ADME, organism-based; set-up: dose 1 mg/kg, route intravenous; conditions: in vivo; how it was run: as §1
[9] = target: C-C chemokine receptor type 2 (Homo sapiens, UniProt P41597); assay: Inhibition of Ca2+ flux in human monocytes; type: functional, cell-based
[10] = Volume of distribution in Sprague-Dawley rat at 1 mg/kg, iv; type: ADME, organism-based; set-up: dose 1 mg/kg, route intravenous; conditions: in vivo, read-out: Vdss; how it was run: as §1
[11] = Half life in Sprague-Dawley rat at 3 mg/kg, po; type: ADME, organism-based; set-up: dose 3 mg/kg, route oral; conditions: in vivo; how it was run: as §1

C-C chemokine receptor type 2 (Homo sapiens, UniProt P41597), sequence (P41597 whole entry): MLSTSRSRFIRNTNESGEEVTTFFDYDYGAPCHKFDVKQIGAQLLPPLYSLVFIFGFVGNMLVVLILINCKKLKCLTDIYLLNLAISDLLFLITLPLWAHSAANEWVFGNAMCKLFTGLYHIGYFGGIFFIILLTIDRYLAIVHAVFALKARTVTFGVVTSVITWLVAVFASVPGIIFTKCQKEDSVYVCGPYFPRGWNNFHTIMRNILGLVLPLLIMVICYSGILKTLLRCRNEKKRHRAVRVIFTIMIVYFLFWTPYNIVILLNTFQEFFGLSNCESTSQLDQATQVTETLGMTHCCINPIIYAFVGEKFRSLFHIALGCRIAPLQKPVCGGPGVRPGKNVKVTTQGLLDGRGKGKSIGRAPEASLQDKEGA
C-C chemokine receptor type 2 (Homo sapiens, UniProt P41597, I40L), sequence (P41597 whole entry I40L): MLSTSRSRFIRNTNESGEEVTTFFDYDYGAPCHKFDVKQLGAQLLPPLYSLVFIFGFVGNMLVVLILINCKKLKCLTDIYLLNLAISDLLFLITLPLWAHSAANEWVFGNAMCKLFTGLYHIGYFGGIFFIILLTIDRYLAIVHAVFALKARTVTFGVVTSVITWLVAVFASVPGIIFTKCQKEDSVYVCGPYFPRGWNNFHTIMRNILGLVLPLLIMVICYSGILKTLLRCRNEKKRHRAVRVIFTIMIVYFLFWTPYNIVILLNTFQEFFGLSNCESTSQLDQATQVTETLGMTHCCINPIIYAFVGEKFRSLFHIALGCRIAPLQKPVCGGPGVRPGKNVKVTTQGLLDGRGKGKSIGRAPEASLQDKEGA
C-C chemokine receptor type 2 (Mus musculus, UniProt P51683), sequence (P51683 whole entry): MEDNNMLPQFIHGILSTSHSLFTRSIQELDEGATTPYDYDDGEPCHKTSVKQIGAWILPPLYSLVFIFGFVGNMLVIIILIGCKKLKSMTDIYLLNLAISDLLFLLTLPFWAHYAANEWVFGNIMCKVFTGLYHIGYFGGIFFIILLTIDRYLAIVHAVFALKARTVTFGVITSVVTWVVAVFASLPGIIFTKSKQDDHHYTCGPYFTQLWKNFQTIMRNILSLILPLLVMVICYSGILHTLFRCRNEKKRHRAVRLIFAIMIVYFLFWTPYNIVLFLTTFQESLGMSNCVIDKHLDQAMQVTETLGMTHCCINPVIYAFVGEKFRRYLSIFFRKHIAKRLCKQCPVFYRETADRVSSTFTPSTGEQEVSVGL
C-C chemokine receptor type 2 (Mus musculus), sequence (P51683 whole entry, looked up): as the sequence (P51683 whole entry) above

C[C@H]1CN(C2CCC(C(=O)NCc3cc(C(F)(F)F)cc(C(F)(F)F)c3)(C3CC3)C2)CC[C@]12C=Cc1ccccc12 (stereo partly specified)
IC50 [1]: 0.0065 µM
IC50 [2]: 0.045 µM

CSC[C@]1(C(=O)NCc2cc(F)cc(C(F)(F)F)c2)CC[C@@H](N2CC[C@]3(C=Cc4ccccc43)[C@@H](C)C2)C1
IC50 [1]: 0.0035 µM
IC50 [2]: 0.017 µM

CS[C@]1(C(=O)NCc2cc(C(F)(F)F)cc(C(F)(F)F)c2)CC[C@@H](N2CC[C@]3(C=Cc4ccccc43)[C@@H](C)C2)C1
IC50 [1]: 0.028 µM
IC50 [2]: 0.351 µM

CC(C)C[C@]1(C(=O)NCc2cc(C(F)(F)F)cc(C(F)(F)F)c2)CC[C@@H](N2CC[C@]3(C=Cc4ccccc43)[C@@H](C)C2)C1
IC50 [1]: 0.008 µM
IC50 [2]: 0.026 µM

CCC1(C(=O)NCc2cc(C(F)(F)F)cc(C(F)(F)F)c2)CCC(N2CC[C@]3(C=Cc4ccccc43)[C@@H](C)C2)C1 (stereo partly specified)
IC50 [1]: 0.01 µM
IC50 [2]: 0.0175 µM

C[C@H]1CN([C@@H]2CC[C@](C)(C(=O)NCc3cc(C(F)(F)F)cc(C(F)(F)F)c3)C2)CC[C@]12C=Cc1ccccc12
IC50 [1]: 0.009 µM
IC50 [2]: 0.126 µM

COCC1(C(=O)NCc2cc(C(F)(F)F)cc(C(F)(F)F)c2)CCC(N2CC[C@]3(C=Cc4ccccc43)[C@@H](C)C2)C1 (stereo partly specified)
IC50 [1]: 0.0155 µM
IC50 [2]: 0.093 µM

C[C@H]1CN(C2CCC(CC3CCC3)(C(=O)NCc3cc(F)cc(C(F)(F)F)c3)C2)CC[C@]12C=Cc1ccccc12 (single isomer, unassigned; diastereomer 4) [listing 1 of 2 here]
IC50 [1]: 0.229 µM

CSC[C@]1(C(=O)NCc2cc(C(F)(F)F)cc(C(F)(F)F)c2)CC[C@@H](N2CC[C@]3(C=Cc4ccccc43)[C@@H](C)C2)C1
IC50 [1]: 0.013 µM
IC50 [2]: 0.0655 µM

CCCCCCC1(C(=O)NCc2cc(F)cc(C(F)(F)F)c2)CCC(N2CC[C@]3(C=Cc4ccccc43)[C@@H](C)C2)C1 (stereo partly specified)
IC50 [1]: 0.027 µM
IC50 [2]: 0.128 µM

CC(C)[C@]1(C(=O)NCc2cc(C(F)(F)F)cc(C(F)(F)F)c2)CC[C@@H](N2CC[C@]3(C=Cc4ccccc43)[C@@H](C)C2)C1
IC50 [1]: 0.0076 µM
IC50 [2]: 0.015 µM

CCC1(C(=O)NCc2cc(F)cc(C(F)(F)F)c2)CCC(N2CC[C@]3(C=Cc4ccccc43)[C@@H](C)C2)C1 (stereo partly specified)
IC50 [1]: 0.0033 µM
IC50 [2]: 0.0035 µM

CCCC1(C(=O)NCc2cc(F)cc(C(F)(F)F)c2)CCC(N2CC[C@]3(C=Cc4ccccc43)[C@@H](C)C2)C1 (stereo partly specified)
IC50 [1]: 0.005 µM
IC50 [2]: 0.017 µM

CS[C@]1(C(=O)NCc2cc(F)cc(C(F)(F)F)c2)CC[C@@H](N2CC[C@]3(C=Cc4ccccc43)[C@@H](C)C2)C1
IC50 [1]: 0.067 µM
IC50 [2]: 0.193 µM

C[C@H]1CN(C2CCC(CC3CCC3)(C(=O)NCc3cc(F)cc(C(F)(F)F)c3)C2)CC[C@]12C=Cc1ccccc12 (single isomer, unassigned; diastereomer 4) [listing 2 of 2 here]
Activity [3]: 49%

COCC1(C(=O)NCc2cc(F)cc(C(F)(F)F)c2)CCC(N2CC[C@]3(C=Cc4ccccc43)[C@@H](C)C2)C1 (stereo partly specified)
IC50 [1]: 0.0085 µM
IC50 [2]: 0.074 µM

C[C@H]1CN(C2CCC(CC3CCC3)(C(=O)NCc3cc(F)cc(C(F)(F)F)c3)C2)CC[C@]12C=Cc1ccccc12 (single isomer, unassigned; diastereomer 2)
IC50 [1]: 0.032 µM
IC50 [2]: 0.147 µM

CC(C)[C@]1(C(=O)NCc2cc(F)cc(C(F)(F)F)c2)CC[C@@H](N2CC[C@]3(C=Cc4ccccc43)[C@@H](C)C2)C1
IC50 [1]: 0.0031 µM
Tmax [4]: 0.83 h
Cmax [5]: 0.414 µM
IC50 [2]: 0.005 µM
half-life [6]: 2.5 h
bioavailability [7]: 32%
clearance [8]: 1.16 L/h/kg
IC50 [9]: 0.00071 µM
Vd [10]: 2.99 L/kg
half-life [11]: 2 h

C[C@H]1CN([C@@H]2CC[C@](CC3CCC3)(C(=O)NCc3cc(C(F)(F)F)cc(C(F)(F)F)c3)C2)CC[C@]12C=Cc1ccccc12
IC50 [1]: 0.019 µM
IC50 [2]: 0.064 µM

CC(C)C[C@]1(C(=O)NCc2cc(F)cc(C(F)(F)F)c2)CC[C@@H](N2CC[C@]3(C=Cc4ccccc43)[C@@H](C)C2)C1
IC50 [1]: 0.0039 µM
IC50 [2]: 0.0075 µM
IC50 [9]: 0.00204 µM

C[C@H]1CN([C@@H]2CC[C@H](C(=O)NCc3cc(C(F)(F)F)cc(C(F)(F)F)c3)C2)CC[C@]12C=Cc1ccccc12
IC50 [1]: 0.02 µM
Activity [3]: 27%

CCC[C@]1(C(=O)NCc2cc(C(F)(F)F)cc(C(F)(F)F)c2)CC[C@@H](N2CC[C@]3(C=Cc4ccccc43)[C@@H](C)C2)C1
IC50 [1]: 0.016 µM
IC50 [2]: 0.0443 µM

C[C@H]1CN(C2CCC(CC3CC3)(C(=O)NCc3cc(C(F)(F)F)cc(C(F)(F)F)c3)C2)CC[C@]12C=Cc1ccccc12 (stereo partly specified)
IC50 [1]: 0.02 µM
IC50 [2]: 0.0635 µM

CCCCCCC1(C(=O)NCc2cc(C(F)(F)F)cc(C(F)(F)F)c2)CCC(N2CC[C@]3(C=Cc4ccccc43)[C@@H](C)C2)C1 (stereo partly specified)
IC50 [1]: 0.231 µM
IC50 [2]: 0.279 µM

C[C@H]1CN(C2CCC(CC3CC3)(C(=O)NCc3cc(F)cc(C(F)(F)F)c3)C2)CC[C@]12C=Cc1ccccc12 (stereo partly specified)
IC50 [1]: 0.0055 µM
IC50 [2]: 0.015 µM

C[C@H]1CN(C2CCC(CC3CCC3)(C(=O)NCc3cc(F)cc(C(F)(F)F)c3)C2)CC[C@]12C=Cc1ccccc12 (stereo partly specified)
IC50 [1]: 0.0063 µM
IC50 [2]: 0.028 µM

C[C@H]1CN(C2CCC(CC3CCC3)(C(=O)NCc3cc(F)cc(C(F)(F)F)c3)C2)CC[C@]12C=Cc1ccccc12 (single isomer, unassigned; diastereomer 3)
IC50 [1]: 0.135 µM
IC50 [2]: 0.559 µM

C[C@H]1CN([C@@H]2CC[C@](C)(C(=O)NCc3cc(F)cc(C(F)(F)F)c3)C2)CC[C@]12C=Cc1ccccc12
IC50 [1]: 0.004 µM
IC50 [2]: 0.057 µM

C[C@H]1CN([C@@H]2CC[C@@](C(=O)NCc3cc(F)cc(C(F)(F)F)c3)(C3CC3)C2)CC[C@]12C=Cc1ccccc12
IC50 [1]: 0.0019 µM
IC50 [2]: 0.008 µM
IC50 [9]: 0.00063 µM
